The values that follow come from ChEMBL document CHEMBL1141595, “1-(2-Phenoxyphenyl)methanamines: SAR for dual serotonin/noradrenaline reuptake inhibition, metabolic stability and hERG affinity” (Bioorg Med Chem Lett, 2008).

Data set [1] deals with Sodium-dependent noradrenaline transporter (Homo sapiens, UniProt P23975). The data set is described as follows: Inhibition of [3H]NA uptake at human NA transporter expressed in HEK293 cells. Type of data set: cell-based. In outline: (§1)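 HEK293 cells each expressing one human amine transporter, 7500 cells/well, preincubated 5 min at 25 °C with compound or DMSO vehicle. Uptake was started with tritiated substrate: 5-HT 50 nM (5 min), NA 200 nM (15 min), DA 200 nM (5 min), shaken at 25 °C. Stopped by ice-cold wash and filtration, then scintillation counting.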

The target of data set [2] is Sodium-dependent serotonin transporter (Homo sapiens, UniProt P31645). The data set is described as follows: Inhibition of [3H]5HT uptake at human 5HT transporter expressed in HEK293 cells. It is filed as cell-based. The procedure, abridged:
as §1

For data set [3], the target named is Sodium-dependent dopamine transporter (Homo sapiens, UniProt Q01959). The data set is described as follows: Inhibition of [3H]dopamine uptake at human dopamine transporter expressed in HEK293 cells. Type of data set: cell-based. In outline: as §1
Data set [4] is described as follows: Metabolic stability assessed as intrinsic clearance in human liver microsomes. It is filed as ADME, Microsome. In general terms: Microsomes from liver hold many membrane-bound enzymes, among them those of drug oxidation.
Data set [5] is described as follows: Membrane permeability by PAMPA assay. Type of data set: ADME. In general terms: In PAMPA a lipid-coated filter parts donor from acceptor wells.
Data set [6] deals with Voltage-gated inwardly rectifying potassium channel KCNH2 (Homo sapiens, UniProt Q12809). Description: Binding affinity to human ERG.

A value given as a limit tells only on which side of the number the result lay.

Sequence of Sodium-dependent serotonin transporter (P31645 whole entry): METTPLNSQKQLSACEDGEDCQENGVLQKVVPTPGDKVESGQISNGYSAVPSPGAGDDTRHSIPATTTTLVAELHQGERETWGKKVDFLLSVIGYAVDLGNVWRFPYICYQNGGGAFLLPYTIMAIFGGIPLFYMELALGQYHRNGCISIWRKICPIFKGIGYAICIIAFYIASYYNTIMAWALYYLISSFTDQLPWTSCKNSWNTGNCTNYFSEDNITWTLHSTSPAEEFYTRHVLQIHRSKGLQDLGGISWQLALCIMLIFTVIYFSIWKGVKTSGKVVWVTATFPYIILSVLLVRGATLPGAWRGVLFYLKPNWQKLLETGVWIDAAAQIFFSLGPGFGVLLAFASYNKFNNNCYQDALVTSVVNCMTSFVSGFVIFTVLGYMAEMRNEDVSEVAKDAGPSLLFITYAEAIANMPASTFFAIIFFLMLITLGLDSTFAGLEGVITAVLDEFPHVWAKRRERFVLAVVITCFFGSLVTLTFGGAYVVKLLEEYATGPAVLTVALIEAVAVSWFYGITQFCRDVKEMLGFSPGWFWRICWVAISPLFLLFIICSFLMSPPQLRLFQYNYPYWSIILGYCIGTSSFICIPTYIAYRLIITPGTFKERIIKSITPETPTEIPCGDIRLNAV
Sequence of Sodium-dependent noradrenaline transporter (P23975 whole entry): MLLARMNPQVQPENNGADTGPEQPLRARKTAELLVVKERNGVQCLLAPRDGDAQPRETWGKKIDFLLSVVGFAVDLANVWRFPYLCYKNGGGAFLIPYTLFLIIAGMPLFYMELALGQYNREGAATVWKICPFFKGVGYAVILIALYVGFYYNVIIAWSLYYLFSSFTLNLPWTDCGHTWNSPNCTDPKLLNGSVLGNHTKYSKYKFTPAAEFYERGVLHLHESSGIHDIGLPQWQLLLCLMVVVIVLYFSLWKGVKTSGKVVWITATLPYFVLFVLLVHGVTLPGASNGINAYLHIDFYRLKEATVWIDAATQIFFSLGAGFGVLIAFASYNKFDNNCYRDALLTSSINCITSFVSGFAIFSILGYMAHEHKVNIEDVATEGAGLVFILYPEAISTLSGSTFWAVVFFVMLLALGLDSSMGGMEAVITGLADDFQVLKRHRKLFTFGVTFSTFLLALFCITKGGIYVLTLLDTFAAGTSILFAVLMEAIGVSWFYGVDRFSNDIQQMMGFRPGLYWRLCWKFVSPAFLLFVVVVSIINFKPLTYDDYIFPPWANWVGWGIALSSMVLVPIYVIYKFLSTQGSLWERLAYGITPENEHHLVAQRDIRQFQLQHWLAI
Sequence of Sodium-dependent dopamine transporter (Q01959 whole entry): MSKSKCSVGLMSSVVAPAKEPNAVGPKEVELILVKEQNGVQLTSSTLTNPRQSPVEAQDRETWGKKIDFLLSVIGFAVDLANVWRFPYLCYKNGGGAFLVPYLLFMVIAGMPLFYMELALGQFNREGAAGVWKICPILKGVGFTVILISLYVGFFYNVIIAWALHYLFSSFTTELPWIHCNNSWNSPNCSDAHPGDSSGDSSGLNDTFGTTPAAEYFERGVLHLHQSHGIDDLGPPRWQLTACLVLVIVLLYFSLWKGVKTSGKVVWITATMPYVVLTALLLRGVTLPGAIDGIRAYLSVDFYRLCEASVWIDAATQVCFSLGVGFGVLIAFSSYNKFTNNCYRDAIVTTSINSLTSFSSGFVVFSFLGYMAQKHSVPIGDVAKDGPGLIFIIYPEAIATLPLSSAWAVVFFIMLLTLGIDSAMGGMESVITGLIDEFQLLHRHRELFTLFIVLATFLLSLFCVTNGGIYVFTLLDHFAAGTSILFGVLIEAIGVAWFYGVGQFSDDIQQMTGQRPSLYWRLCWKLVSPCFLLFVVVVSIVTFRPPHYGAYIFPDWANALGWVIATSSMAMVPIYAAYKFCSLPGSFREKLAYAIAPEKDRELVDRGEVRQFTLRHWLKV
Sequence of Voltage-gated inwardly rectifying potassium channel KCNH2 (Q12809 whole entry): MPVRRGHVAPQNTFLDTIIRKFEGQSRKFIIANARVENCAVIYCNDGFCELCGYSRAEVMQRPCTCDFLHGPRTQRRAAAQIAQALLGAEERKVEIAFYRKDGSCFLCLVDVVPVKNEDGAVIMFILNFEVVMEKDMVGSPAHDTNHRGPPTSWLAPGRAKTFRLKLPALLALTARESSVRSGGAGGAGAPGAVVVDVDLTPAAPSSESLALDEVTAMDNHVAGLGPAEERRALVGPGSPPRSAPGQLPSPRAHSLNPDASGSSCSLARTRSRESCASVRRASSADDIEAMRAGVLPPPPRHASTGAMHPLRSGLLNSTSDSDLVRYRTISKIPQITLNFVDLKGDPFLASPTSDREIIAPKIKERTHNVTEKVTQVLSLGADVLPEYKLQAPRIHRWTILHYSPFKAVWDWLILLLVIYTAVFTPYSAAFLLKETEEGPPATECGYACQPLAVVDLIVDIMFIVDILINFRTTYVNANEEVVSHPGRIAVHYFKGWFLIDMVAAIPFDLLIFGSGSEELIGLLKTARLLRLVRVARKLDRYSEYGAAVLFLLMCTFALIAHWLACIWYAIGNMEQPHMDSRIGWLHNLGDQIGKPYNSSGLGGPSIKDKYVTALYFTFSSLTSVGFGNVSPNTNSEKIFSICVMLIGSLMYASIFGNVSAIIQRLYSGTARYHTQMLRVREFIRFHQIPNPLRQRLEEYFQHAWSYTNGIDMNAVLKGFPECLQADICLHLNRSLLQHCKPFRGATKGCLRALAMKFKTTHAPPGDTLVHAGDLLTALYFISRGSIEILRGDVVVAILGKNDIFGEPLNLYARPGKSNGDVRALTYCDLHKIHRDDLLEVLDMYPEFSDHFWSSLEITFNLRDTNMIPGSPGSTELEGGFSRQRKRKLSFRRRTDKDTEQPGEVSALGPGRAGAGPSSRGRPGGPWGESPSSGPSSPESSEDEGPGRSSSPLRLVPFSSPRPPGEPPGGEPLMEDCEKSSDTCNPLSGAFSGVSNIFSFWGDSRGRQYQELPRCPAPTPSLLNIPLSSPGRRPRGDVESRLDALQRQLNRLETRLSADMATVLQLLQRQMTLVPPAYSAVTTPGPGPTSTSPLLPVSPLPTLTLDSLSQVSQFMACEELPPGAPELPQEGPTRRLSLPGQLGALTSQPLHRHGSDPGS

One may read the IC50 as the midpoint of a concentration-inhibition curve. A higher IC50 goes with weaker potency. As for `CN(C)Cc1ccccc1Oc1ccccc1`, the figures for the IC50 in data set [1] and in data set [2] were 70 nM and 660 nM, respectively.
`CNCc1ccccc1Oc1ccc(OC)cc1Cl`: the concentration for half-maximal inhibition (IC50) in data set [3] worked out at 5950 nM; in data set [1], 157 nM; in data set [2] it was 22 nM.
The microsomal CLint is a measure of how fast metabolising enzymes remove a compound, apart from limits set by blood flow. On to `CN(C)Cc1ccccc1Oc1ccccc1Cl`, for which the microsomal CLint in data set [4] worked out at 186 µL/min/mg. Besides, the IC50 in data set [3] came to 2730 nM; in data set [1] it was 15 nM; in data set [2], 282 nM.
As for `CNCc1cc(C#N)ccc1Oc1ccc(Cl)cc1OC`, the IC50 was above 40000 nM in data set [3], above 400 nM in data set [1] and 5 nM in data set [2].
As usually defined, the Papp is the rate of passage across a membrane or cell layer, normalised by area and donor concentration. With `CNCc1cc(C(=O)N(C)C)ccc1Oc1ccc(Cl)cc1OC`, the intrinsic metabolic clearance (microsomal CLint) in data set [4] was determined as 15 µL/min/mg. Further, the concentration for half-maximal inhibition (IC50) in data set [3] was above 40000 nM; in data set [1], 32 nM; in data set [2], 8 nM. The Papp in data set [5] came to 15 ×10⁻⁶ cm/s.
The term Ki denotes the equilibrium dissociation constant of an inhibitor or competing ligand from its target. As to `CNCc1cc(C(=O)N(C)C)ccc1Oc1ccc(Cl)cc1C`, the microsomal CLint in data set [4] is 9 µL/min/mg. The IC50 came out at 172 nM in data set [3], 17 nM in data set [1] and 17 nM in data set [2]. Besides, the Papp in data set [5] stood at 19 ×10⁻⁶ cm/s. The Ki in data set [6] stood at 3.75 µM.
As for `CN(C)Cc1ccccc1Oc1ccc(Cl)cc1F`, the IC50 is 421 nM in data set [3], 21 nM in data set [1] and 6 nM in data set [2].
The matching figures for `CN(C)Cc1ccccc1Oc1ccc(Cl)cc1`: 124 nM, 256 nM and 18 nM.
With `CNCc1cc(C(=O)NC)ccc1Oc1ccc(Cl)cc1Cl`, the microsomal CLint in data set [4] was determined as 9 µL/min/mg. In addition, the IC50 came out at 800 nM in data set [3], 38 nM in data set [1] and 13 nM in data set [2]. The Ki in data set [6] came to 1.76 µM.
For the molecule `CNCc1cc(NS(C)(=O)=O)ccc1Oc1ccc(Cl)cc1C`, the microsomal CLint in data set [4] amounted to 8 µL/min/mg. In addition, the IC50 in data set [3] came to 320 nM; in data set [1] it was 25 nM; in data set [2], 16 nM. In data set [5], this molecule showed a Papp of 2.2 ×10⁻⁶ cm/s. Moreover, affinity in data set [6] was put at a Ki of 7.25 µM.
For the molecule `CNCc1ccccc1Oc1ccc(Cl)cc1OC`, the intrinsic metabolic clearance (microsomal CLint) in data set [4] was found to be 9 µL/min/mg. The IC50 turned out to be 19600 nM in data set [3], 78 nM in data set [1] and 13 nM in data set [2]. In data set [6], this molecule displayed a Ki of 4.38 µM.
Consider `CNCc1cc(C(N)=O)ccc1Oc1ccc(Cl)cc1Cl`, for which, in data set [4], the microsomal CLint was 8 µL/min/mg. The results for the IC50 in data set [3], in data set [1] and in data set [2] were 1210 nM, 84 nM and 37 nM, respectively. The same molecule displayed an apparent permeability coefficient (Papp) in data set [5] of 10 ×10⁻⁶ cm/s.
As for `CNCc1ccccc1Oc1ccc(Cl)cc1Cl`, the IC50 was 506 nM in data set [3], 42 nM in data set [1] and 56 nM in data set [2].
For `CNCc1cc(C(=O)N(C)C)ccc1Oc1ccc(Cl)cc1Cl`, the microsomal CLint in data set [4] is 13 µL/min/mg. The IC50 worked out at 275 nM in data set [3], 33 nM in data set [1] and 11 nM in data set [2]. Moreover, the Papp in data set [5] is 14 ×10⁻⁶ cm/s.
With `CNCc1ccccc1Oc1ccc(Cl)cc1C`, the microsomal CLint in data set [4] is 20 µL/min/mg. Further, the IC50 in data set [3] was 421 nM; in data set [1] it was 22 nM; in data set [2], 18 nM.
With `CNCc1ccccc1Oc1ccc(Cl)cc1F`, the microsomal CLint in data set [4] is 22 µL/min/mg. Also, the results for the IC50 in data set [1] and in data set [2] were 429 nM and 73 nM, respectively. The Ki in data set [6] was found to be 5.93 µM.
Take `CNCc1cc(C#N)ccc1Oc1ccc(Cl)cc1Cl`: the IC50 was 3010 nM in data set [3], above 400 nM in data set [1] and 28 nM in data set [2]. In data set [6], this molecule gave a Ki of 2.21 µM.
Turning to `CNCc1cc(C(N)=O)ccc1Oc1ccc(Cl)cc1OC`, the microsomal CLint in data set [4] was 8 µL/min/mg. Further, the IC50 in data set [3] came to 21000 nM; in data set [1], 62 nM; in data set [2] it was 12 nM. In data set [5], this molecule had an apparent permeability coefficient (Papp) of 11 ×10⁻⁶ cm/s. Moreover, the Ki in data set [6] is above 7.5 µM.
For the molecule `COc1cc(Cl)ccc1Oc1ccccc1CN(C)C`, in data set [4], the microsomal CLint was 45 µL/min/mg. The IC50 stood at 3780 nM in data set [3], 14 nM in data set [1] and 6 nM in data set [2]. Further, in data set [6], the Ki is above 7.5 µM.
Regarding `CN(C)Cc1ccccc1Oc1ccc(F)cc1Cl`, the intrinsic metabolic clearance (microsomal CLint) in data set [4] was determined as 219 µL/min/mg. For the same molecule, the IC50 turned out to be 2130 nM in data set [3], 46 nM in data set [1] and 32 nM in data set [2].
As to `CNCc1cc(C(N)=O)ccc1Oc1ccc(Cl)cc1C`, the microsomal CLint in data set [4] is 8 µL/min/mg. Also, the IC50 in data set [3] is 2820 nM; in data set [1], 46 nM; in data set [2], 7 nM.
Take `CN(C)Cc1ccccc1Oc1ccc(Cl)cc1Cl`: the microsomal CLint in data set [4] came out at 223 µL/min/mg. Also, the values for the IC50 in data set [3], in data set [1] and in data set [2] were 195 nM, 11 nM and 4 nM, respectively.
Consider `CN(C)Cc1ccccc1Oc1cccc(Cl)c1`, for which the values for the IC50 in data set [3], in data set [1] and in data set [2] were 194 nM, 82 nM and 238 nM, respectively.
With `Cc1cccc(CN(C2CCOCC2)[C@H]2CCNC2)c1C`, the microsomal CLint in data set [4] was below 7 µL/min/mg.
Take `CNCc1cc(N2CCCS2(=O)=O)ccc1Oc1ccc(Cl)cc1C`: the microsomal CLint in data set [4] came out at 11 µL/min/mg. In addition, the IC50 stood at 47 nM in data set [3], 11 nM in data set [1] and 10 nM in data set [2]. The molecule also yielded a Papp in data set [5] of 2.7 ×10⁻⁶ cm/s. In addition, the Ki in data set [6] was 1.59 µM.
In the case of `CNCc1cc(C(=O)NC)ccc1Oc1ccc(Cl)cc1C`, in data set [4], the microsomal CLint was found to be 9 µL/min/mg. The IC50 in data set [3] was determined as 387 nM; in data set [1], 26 nM; in data set [2], 14 nM.
On to `CNCc1cc(C(=O)NC)ccc1Oc1ccc(Cl)cc1OC`, for which the microsomal CLint in data set [4] is 8 µL/min/mg. In addition, the IC50 in data set [3] was 15700 nM; in data set [1], 78 nM; in data set [2] it was 13 nM. This molecule had a Papp in data set [5] of 14 ×10⁻⁶ cm/s. The same molecule registered an inhibitory constant (Ki) in data set [6] above 7.5 µM.
On to `CNCc1ccccc1Oc1ccc(F)cc1Cl`, for which the results for the IC50 in data set [3] and in data set [1] were 6510 nM and 300 nM, respectively.
Consider `CNCc1cc(N2CCCS2(=O)=O)ccc1Oc1ccc(Cl)cc1Cl`, for which the microsomal CLint in data set [4] stood at 12 µL/min/mg. Further, the values for the IC50 in data set [3], in data set [1] and in data set [2] were 138 nM, 17 nM and 12 nM, respectively.
